In data set [1] the test system is Mus musculus. In words: Antidiabetic activity in fasted ICR mouse assessed as inhibition of plasma glucose concentration at 300 mg/kg, po administered 30 mins prior to glucose-challenge by oral glucose tolerance test. In kind it is functional. The procedure, abridged: (§1)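 7-week-old ICR mice fasted 15–17 h, dosed orally with compound suspended in 0.3% CMC-Na or with vehicle. Glucose 5 g/kg given orally 30 min later. Tail-vein blood sampled before dosing and at 0, 0.5, 1 and 2 h after the glucose load; plasma glucose measured by glucose C II-test. The summed 0.5 + 1 h glucose values are expressed as % decrease versus vehicle.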

Data set [2] addresses T1, Glycogen synthase kinase-3 beta (Homo sapiens, UniProt P49841). In words: Inhibition of GSK3-beta in human HepG2 cells assessed as incorporation of [3H]glucose into glycogen at 30 uM after 3 hrs by liquid scintillation counting relative to CHIR99021. In kind it is cell-based. The gist of the method: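 Hep G2 cells seeded at 1 × 10^5 per well and cultured 3 days, then serum-starved 3 h in low-glucose DMEM. Compound added at varying concentrations with […] D-[2-3H]glucose (0.3% DMSO final) for 3 h at 37 °C. Cells lysed in KOH, glycogen ethanol-precipitated, and [3H] incorporation counted by scintillation. Efficacy is % of reference at 30 µM; n = 3.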
Target sequence in this assay (P49841 whole entry, looked up): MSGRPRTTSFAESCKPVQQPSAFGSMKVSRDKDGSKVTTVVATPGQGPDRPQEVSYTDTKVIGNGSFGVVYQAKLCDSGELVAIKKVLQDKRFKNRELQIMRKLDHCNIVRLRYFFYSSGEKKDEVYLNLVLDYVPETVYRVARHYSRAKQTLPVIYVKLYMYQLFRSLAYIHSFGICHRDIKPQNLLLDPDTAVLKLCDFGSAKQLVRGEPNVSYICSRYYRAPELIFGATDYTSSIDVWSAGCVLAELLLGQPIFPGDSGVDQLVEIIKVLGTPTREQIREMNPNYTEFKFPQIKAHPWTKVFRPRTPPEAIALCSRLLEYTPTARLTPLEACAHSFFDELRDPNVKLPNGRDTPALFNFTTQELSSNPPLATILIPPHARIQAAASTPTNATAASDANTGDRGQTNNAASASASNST

Another data set deals with Staphylococcus aureus. Kind of data set: Antibacterial activity against Staphylococcus aureus after 18 hrs by microdilution method. It counts as organism-based. As to conditions: in vitro. A general note: Broth dilution looks for growth in wells or tubes with falling amounts of substance.
The subject of a further data set is Escherichia coli. Kind of data set: Antibacterial activity against Escherichia coli after 18 hrs by microdilution method. It counts as organism-based.
Data set [3] deals with T1, Glycogen synthase kinase-3 beta. In words: Inhibition of human recombinant GSK3-beta after 1 hr by KinaseGlo luciferase assay. (In Kinase-Glo more light means more ATP remaining.)
Target sequence in this assay (P49841 whole entry): as the sequence (P49841 whole entry, looked up) above
Data set [4] in a line: Ratio of drug uptake in ICR mouse liver to ICR mouse plasma at 300 mg/kg, po at 4 hrs. In kind it is ADME, organism-based. Also noted: dose 300 mg/kg, route oral. The gist of the method: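 Liver and plasma concentrations measured 4 h after an oral 300 mg/kg dose in ICR mice; ratio given as liver/plasma; means, n = 5–6.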
A short description of data set [5]: AUC (0 to 25 hrs) in ICR mouse plasma at 300 mg/kg, po. It counts as ADME, organism-based. Also noted: time < 25 hr, dose 300 mg/kg, route oral.
Data set [6] addresses T1, Glycogen synthase kinase-3 beta. In words: Inhibition of GSK3-beta in human HepG2 cells assessed as incorporation of [3H]glucose into glycogen after 3 hrs by liquid scintillation counting. In kind it is cell-based.
Target sequence in this assay (P49841 whole entry): as the sequence (P49841 whole entry, looked up) above
Data set [7] can be described thus: AUC in ICR mouse liver at 300 mg/kg, po. It counts as ADME, organism-based. Also noted: dose 300 mg/kg, route oral. The procedure, abridged: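 ICR mice dosed orally at 300 mg/kg. Liver AUC was calculated from the plasma AUC and the liver-to-plasma concentration ratio at 4 h post-dose. Means, n = 5–6.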
Data set [8] has as its system Mus musculus. Kind of data set: Ratio of AUC (0 to 25 hrs) in ICR mouse plasma to AUC in ICR mouse liver at 300 mg/kg, po. In kind it is ADME, organism-based. Also noted: dose 300 mg/kg, route oral. Particulars: in vivo.
The subject of data set [9] is Mus musculus. In words: Antidiabetic activity in fasted ICR mouse assessed as inhibition of plasma glucose concentration at 50 mg/kg, po administered 30 mins prior to glucose-challenge by oral glucose tolerance test. It counts as functional. The procedure, abridged: as §1
Data set [10] deals with Mus musculus. In words: Antidiabetic activity in fasted ICR mouse assessed as inhibition of plasma glucose concentration at 100 mg/kg, po administered 30 mins prior to glucose-challenge by oral glucose tolerance test. It counts as functional. The procedure, abridged:
as §1

Data set [11] relates to Mus musculus. Kind of data set: Antidiabetic activity in fasted ICR mouse assessed as inhibition of plasma glucose concentration at 150 mg/kg, po administered 30 mins prior to glucose-challenge by oral glucose tolerance test. It counts as functional. The procedure, abridged:
as §1

Data set [12] concerns Mus musculus. In words: Antidiabetic activity in po dosed fasted ICR mouse assessed as inhibition of plasma glucose concentration administered 30 mins prior to glucose-challenge by oral glucose tolerance test. It counts as functional, organism-based. The procedure, abridged:
as §1

Values after ≈ are worked out from the molar mass of the structure shown.

The term inhibition in vivo denotes the relative decrease from the control value, in per cent. In the case of `Cc1cnc(-c2cnc(NCCNc3ccc(C#N)cn3)nc2-c2ccc(Cl)cc2Cl)[nH]1` [LADUVIGLUSIB], in the data set on Mus musculus [1], the inhibition in vivo at 300 mg/kg worked out at 38%. In addition, the Efficacy in data set [2] was determined as 100%.
One may read the IC50 as the midpoint of a concentration-inhibition curve. With `Nc1c(F)c(NCCNc2ccccn2)c2c3c1c(=O)c(C(=O)O)cn3C1(CCO2)CC1`, the MIC against Staphylococcus aureus worked out at 5 µM (≈ 2.2 µg/mL); against Escherichia coli, 9 µM (≈ 3.96 µg/mL). Moreover, the Efficacy in [2] amounted to 42%. In addition, the concentration for half-maximal inhibition (IC50) in data set [3] is 37 nM.
Broadly, the Kp is tissue or fluid exposure divided by exposure in the circulation. In general, AUC(0-t) refers to the area under the concentration-time curve up to a stated or last time point. Read a low AUC(0-t) as less exposure. As a reminder, the EC50 is the concentration that produces a half-maximal response. A word on the AUC: it is concentration integrated over time. For `CC1COc2c(NCCNc3ccccn3)c(F)c(N)c3c(=O)c(C(=O)O)cn(c23)C12CCC2` (configuration not stated), in data set [4], the concentration ratio (Kp) at 4 h was found to be 32. In addition, the MIC against Staphylococcus aureus and in the data set on Escherichia coli was over 34 µM throughout. The compound further came in with an exposure AUC(0-t) at 25 h in data set [5] of 6.8 µM·h. Moreover, the inhibition in vivo at 300 mg/kg in the data set with Mus musculus [1] turned out to be 13%. In addition, the Efficacy in [2] was determined as 48%. In addition, the EC50 in [6] stood at 1400 nM. Besides, in data set [3], the IC50 stood at 10 nM. In addition, the AUC in data set [7] came out at 217 µM·h.
`CC1CC2(CCC2)n2cc(C(=O)O)c(=O)c3c(N)c(F)c(NCCNc4ccccn4)c(c32)O1` (configuration not stated): the MIC in the data set with Staphylococcus aureus and with Escherichia coli was over 34 µM in each case. The Efficacy in data set [2] was 94%. The EC50 in data set [6] is 2100 nM. The concentration for half-maximal inhibition (IC50) in data set [3] amounted to 250 nM.
With `Cc1c[nH]c(-c2cnc(NCCNc3ccc(C#N)cn3)nc2-c2ccc(Cl)cc2Cl)n1` [LADUVIGLUSIB], the Kp at 4 h in [4] came out at 3.8. The same compound registered an exposure AUC(0-t) at 25 h in data set [5] of 210 µM·h. The compound further had an AUC in data set [7] of 820 µM·h.
Take `Nc1c(F)c(NCCNc2ccccn2)c2c3c1c(=O)c(C(=O)O)cn3C1(CCC1)CCN2`: the MIC in the data set on Staphylococcus aureus and against Escherichia coli was over 140 µM in each case. The Efficacy in [2] was 12%. Also, the IC50 in data set [3] is 550 nM.
As to `Nc1c(F)c(NCCNc2ccccn2)c2c3c1c(=O)c(C(=O)O)cn3C1(CCCC1)CO2`, in [6], the concentration for a half-maximal effect (EC50) came to 20000 nM.
As to `Nc1c(F)c(NCCNc2ccccn2)c2c3c1c(=O)c(C(=O)O)cn3C1(CCCC1)CCO2`, the MIC with Staphylococcus aureus and with Escherichia coli was over 34 µM in each case. Also, the Efficacy in [2] was found to be 85%. Also, the EC50 in data set [6] worked out at 13000 nM. For the same compound, the half-inhibitory concentration (IC50) in [3] worked out at 250 nM.
In the case of `Nc1c(F)c(NCCNc2ccccn2)c2c3c1c(=O)c(C(=O)O)cn3C1(CCC1)CCO2`, in the data set with Mus musculus [8], the “Ratio AUC” value came to 32. In addition, in the data set with Mus musculus [9], the inhibition in vivo at 50 mg/kg worked out at 20%. Moreover, the inhibition in vivo at 100 mg/kg with Mus musculus [10] was determined as 32%. For the same compound, in data set [4], the concentration ratio (Kp) at 4 h worked out at 32. The MIC with Staphylococcus aureus was 18 µM (≈ 8.16 µg/mL); against Escherichia coli, over 34 µM. Moreover, in data set [5], the exposure AUC(0-t) at 25 h was 24 µM·h. In the data set with Mus musculus [11], the inhibition in vivo at 150 mg/kg was 39%. In addition, in the data set on Mus musculus [1], the inhibition in vivo at 300 mg/kg turned out to be 31%. Besides, the inhibition result with Mus musculus [12] was “Dose-dependent effect”. For the same compound, the Efficacy in data set [2] was determined as 65%. Also, the EC50 in data set [6] came out at 3200 nM. Also, in data set [3], the IC50 came to 36 nM. The same compound gave an exposure (AUC) in [7] of 760 µM·h.

(Values after ChEMBL document CHEMBL1938336, “Quinolone derivatives containing strained spirocycle as orally active glycogen synthase kinase 3β (GSK-3β) inhibitors for type 2 diabetics” (Bioorg Med Chem, 2012).)
